Screening results from PubChem BioAssay.
Compounds with a hit are over-represented: about 1.5% of the library has one in this group of screens.
p97 inhibitor – human p97 ATPase inhibition; inhibition, % at 8 µM; recombinant p97 ATPase, Kinase-Glo ATP luminescence, 3 h; P55072; 0.42% of 220,000 active; in the data active = inhibition above about 15%;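 also: 0% = DMSO vehicle and 100% = wells lacking enzyme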
Target sequence (P55072 whole entry, looked up): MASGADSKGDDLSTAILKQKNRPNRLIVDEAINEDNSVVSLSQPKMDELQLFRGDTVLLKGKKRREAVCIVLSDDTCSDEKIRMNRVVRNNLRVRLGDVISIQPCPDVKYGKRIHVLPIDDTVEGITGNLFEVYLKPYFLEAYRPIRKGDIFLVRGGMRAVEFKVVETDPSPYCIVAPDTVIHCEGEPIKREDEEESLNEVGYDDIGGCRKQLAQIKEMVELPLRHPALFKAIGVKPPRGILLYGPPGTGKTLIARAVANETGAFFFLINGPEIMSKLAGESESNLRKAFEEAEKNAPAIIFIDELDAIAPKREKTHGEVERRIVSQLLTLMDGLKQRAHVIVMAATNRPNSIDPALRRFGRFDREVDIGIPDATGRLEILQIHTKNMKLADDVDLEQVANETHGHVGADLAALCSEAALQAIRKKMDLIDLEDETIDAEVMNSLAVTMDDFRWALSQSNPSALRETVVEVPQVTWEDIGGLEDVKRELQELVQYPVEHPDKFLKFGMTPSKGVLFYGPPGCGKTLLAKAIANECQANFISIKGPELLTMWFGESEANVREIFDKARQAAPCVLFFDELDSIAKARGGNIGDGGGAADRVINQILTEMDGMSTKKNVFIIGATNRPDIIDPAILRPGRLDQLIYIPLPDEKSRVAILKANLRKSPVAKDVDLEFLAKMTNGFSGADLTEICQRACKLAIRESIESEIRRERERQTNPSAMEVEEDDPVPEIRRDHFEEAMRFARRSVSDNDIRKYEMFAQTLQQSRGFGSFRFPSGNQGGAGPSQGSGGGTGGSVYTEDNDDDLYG
PP5 primary – PP5 (human) phosphatase inhibition. P53041. purified PP5c, OMFP substrate fluorescence. inhibition, % at 6.7 µM. 0.18% of 320,000 active. AID 1987;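 active = inhibition above the campaign's mean inhibition across all tested compounds plus 3 SD, cut at about 9.5% in these data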;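 also: 0% = DMSO only and 100% = 100 µM cantharidin control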
Hsp70 act – Hsp70 transcriptional activation, primary screen. AID 1203. activation, % at 10 µM. HeLa Hsp70 promoter luciferase reporter, luminescence; scaled: vehicle 0, proteasome-inhibitor control 100%. 0.04% of 200,000 active;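 active = activation above the mean across all tested compounds plus 3 SD, cutoff set per campaign, cut at about 5.5% in these data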;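 also: 100% = MG132 at 30 µM as the positive control and 0% = DMSO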
RBBP9 inh – human RBBP9 hydrolase inhibition | 0.2% of 220,000 active | inhibition, % at 7.94 µM | recombinant RBBP9, FP-Rh probe fluorescence polarization;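 active = inhibition above the campaign mean of all tested compounds plus 3 SD, cut at about 14% in these data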;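 also: plate controls were DMSO wells with RBBP9 for no effect and wells lacking RBBP9 protein for full effect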
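Test system: recombinant human RBBP9; Timing: 30 min then 45 min, 25 °C; Detection: fluorescence polarization; Control set: RBBP9 with DMSO as uninhibited control, no-protein wells as full inhibition; Compound dosing: one concentration, 7.94 µM nominal, 0.794% DMSO; Probe or stimulus: FP-Rh activity-based probe, 375 nM before mixing.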
PP1 inh – blocks human PP1-alpha phosphatase, a PP5 counter-screen | P62136 | purified PP1alpha, OMFP fluorescence | inhibition, % at 6.7 µM | 0.9% of 320,000 active | AID 2235;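 active = inhibition above the mean inhibition of all tested compounds plus 3 SD, computed separately for each screening campaign, cut at about 15% in these data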
PKD1 kinase inh – PKD1 (human) kinase inhibition | Q15139 | 0.056% of 200,000 active | PKD1 kinase fluorescence polarization assay | AID 797 | inhibition, % (test concentration not listed); in the data active = inhibition above about 50%
PP1 inh confirm – human PP1 phosphatase inhibition, confirmation; inhibition, % at 6.7 µM; purified PP1alpha, OMFP substrate fluorescence; 52% of 1,900 active; shares compounds with PP1 inh;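 active = mean PP1 inhibition above a set limit taken from the earlier primary screen, cut at about 15% in these data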
PP5 inh counter – inhibits human PP5 phosphatase in PP1 counter-screen | shares compounds with PP1 inh | purified PP5c, OMFP fluorescence | inhibition, % at 6.7 µM | 4% of 1,900 active | AID 2360;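 active = mean PP5 inhibition over triplicate wells above about 9.5% taken from the earlier PP1 screen, limit read from the data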
Starred values were filed as active, the others as inactive.

Screening CC(C)[C@H](Nc1ccc(C(F)(F)F)cc1[N+](=O)[O-])C(=O)O returned p97 inhibitor 5.7, PP5 primary 1.1, RBBP9 inh -2.1 and PP1 inh -0.3.
C/C=C\C=C/C(=O)Nc1cccc(C2=NOC3(C2)C[C@H](C(N)=O)N(C(=O)CC)C3)c1 (stereo partly specified) was read as PP5 primary 0.1 and PP1 inh -1.2.
CCCCC(=O)NC(c1ccccc1Cl)c1ccc2cccnc2c1O (stereo unspecified) was read as PP5 primary 3.0, PP1 inh 27.4*, PP1 inh confirm 19.3* and PP5 inh counter -3.9.
For CC[C@H](C)[C@@H](C(=O)NCCCCCCCCCCC(=O)N1CCN(C(=O)OC(C)(C)C)CC1)n1cc(CCCCCNC(=O)OC(C)(C)C)nn1 the results were PP5 primary 5.3 and PP1 inh 0.3.
Screening COc1ccc2oc(C(=O)OC/C(O)=C(\C#N)c3nc4ccccc4[nH]3)c(C)c2c1 returned p97 inhibitor 9.3, PP5 primary -0.3, RBBP9 inh 6.3 and PP1 inh -2.2.
C=CCOc1ccc(C2/C(=C(/O)c3ccc(OC)cc3)C(=O)C(=O)N2CCN2CCNCC2)cc1 (stereo unspecified) was read as PP5 primary -0.7 and PP1 inh 4.2.
For N#CCC(=O)N/N=C/c1ccc(N2N=C(c3ccccc3)CC2c2ccccc2)cc1 (stereo unspecified) the results were PP5 primary 7.7, PP1 inh 24.7*, PP1 inh confirm 17.4* and PP5 inh counter -0.1.
`O=C(O)c1ccc(N/N=C/c2ccc(-c3cc(Cl)ccc3Cl)o2)cc1` gave p97 inhibitor -2.4, PP5 primary -1.4, RBBP9 inh -4.6, PP1 inh 17.9*, PP1 inh confirm 19.0* and PP5 inh counter -2.7.
CCOc1cc(C2C(C(=O)c3ccc(C)o3)=C(O)C(=O)N2CCc2ccccc2)ccc1O (stereo unspecified) was read as p97 inhibitor 2.7, PP5 primary 2.3, Hsp70 act -0.2, RBBP9 inh 5.0, PP1 inh 32.7*, PKD1 kinase inh 1.2, PP1 inh confirm 37.7* and PP5 inh counter 4.2.
`Fc1cccc(Cl)c1CSc1ccc(-c2cccnc2)nn1` gave p97 inhibitor -9.8, PP5 primary 1.7, Hsp70 act 0.2, RBBP9 inh -10.7, PP1 inh 58.2*, PKD1 kinase inh -0.8, PP1 inh confirm -0.8 and PP5 inh counter -0.5.
For CCc1cc(=O)oc2cc(C)c(CN3CCCC3)c(O)c12 the results were p97 inhibitor 2.2, PP5 primary 0.1, Hsp70 act -0.2, RBBP9 inh -3.4, PP1 inh 22.3*, PKD1 kinase inh 6.1, PP1 inh confirm 1.7 and PP5 inh counter -2.4.
For NS(=O)(=O)c1ccc(N=Nc2ccc(O)c3ncccc23)cc1 the results were PP5 primary 4.0, PP1 inh 51.4*, PP1 inh confirm 36.8* and PP5 inh counter -1.7.
CC(=O)O[C@H]1CC(=O)OC(C)(C)C2CC(=O)[C@]3(C)C(CC[C@@](C)([C@@H](O[C@@H]4O[C@H](CO)[C@@H](O)[C@H](O)[C@H]4O)c4ccoc4)[C@@]34O[C@@H]4C(=O)O)[C@]21C (stereo partly specified) was read as PP5 primary 2.0 and PP1 inh -1.4.
CC1CCN(S(=O)(=O)c2ccc(C(=O)Nc3nnc(C4=COCCO4)o3)cc2)CC1 was read as PP5 primary 5.3 and PP1 inh 11.9.
COC(=O)C1=C(CSc2nc3c(cc2C#N)CN(C)CC3)OC(N)=C(C#N)C1c1ccc(F)cc1 (stereo unspecified) was read as p97 inhibitor 7.0, PP5 primary 4.6, Hsp70 act -0.1, RBBP9 inh 2.3, PP1 inh 18.5*, PKD1 kinase inh 4.6, PP1 inh confirm 4.7 and PP5 inh counter 5.1.
Screening O=C(Nc1cccc(-c2ccc(N3CCCCC3)nn2)c1)c1ccco1 returned PP5 primary 3.0 and PP1 inh 0.2.
Screening CN(C)c1nc(Cl)nc(NCCOc2ccccc2)n1 returned p97 inhibitor 1.7, PP5 primary -0.5, Hsp70 act -0.3, RBBP9 inh 1.4, PP1 inh -2.5 and PKD1 kinase inh -1.3.
For Nc1ccc(SCC(=O)Nc2cccc([N+](=O)[O-])c2)cc1 the results were p97 inhibitor 3.9, PP5 primary -0.1, Hsp70 act 0.8, RBBP9 inh 6.5, PP1 inh -1.6 and PKD1 kinase inh -4.3.
For C=C(C)C(=O)Nc1cccc(C2=NOC3(C2)C[C@H](C(N)=O)N(C(=O)CC#N)C3)c1 (stereo partly specified) the results were PP5 primary -2.4, PP1 inh 37.1*, PP1 inh confirm 8.6 and PP5 inh counter -0.5.
O=C(O)C1C2CCC(O2)C1C(=O)Nc1cccc(Cl)c1 (stereo unspecified) was read as PP5 primary 69.3*, PP1 inh 70.5*, PP1 inh confirm 16.6* and PP5 inh counter 25.3*.
For O=C(O)C1C2CCC(O2)C1C(=O)NCc1ccc(Cl)cc1 (stereo unspecified) the results were p97 inhibitor 3.7, PP5 primary 48.5*, Hsp70 act -0.2, RBBP9 inh -6.7, PP1 inh 32.2*, PKD1 kinase inh -10.4, PP1 inh confirm 16.7* and PP5 inh counter 31.6*.
For CCCOc1cccc(C2C(C(=O)c3ccc(C)o3)=C(O)C(=O)N2c2nc(C)c(C(C)=O)s2)c1 (stereo unspecified) the results were PP5 primary 1.7, PP1 inh 24.9*, PP1 inh confirm 32.0* and PP5 inh counter 2.6.
Screening Cc1oc(-c2ccc(Cl)cc2)cc1-c1nn2c(-c3ccoc3C)nnc2s1 returned p97 inhibitor 12.1, PP5 primary 2.4, Hsp70 act -0.3, RBBP9 inh -8.1, PP1 inh 24.2*, PKD1 kinase inh 5.9, PP1 inh confirm 19.0* and PP5 inh counter 0.6.
`Cc1ccc(C(C)C)c(OCc2ccc(C(=O)N/N=C/c3ccc(C(=O)O)cc3)cc2)c1` gave p97 inhibitor -2.0, PP5 primary 5.2, RBBP9 inh -10.2 and PP1 inh 3.3.
Cc1ccnc(NC(=O)CCC(=O)N(CC(=O)NC(C)(C)C)c2ccc3c(c2)OCCO3)c1 was read as p97 inhibitor -0.5, PP5 primary -0.6, Hsp70 act -0.1, RBBP9 inh -5.1, PP1 inh -0.5 and PKD1 kinase inh -5.5.
COc1ccc(CCNC(=O)COC(=O)COc2ccc(C#N)cc2)cc1 was read as p97 inhibitor 2.9, PP5 primary -0.4, Hsp70 act -0.2, RBBP9 inh -1.2, PP1 inh -2.2 and PKD1 kinase inh 4.2.
`Cc1c(CCC(=O)O)c(=O)oc2c(C)c(OCc3cc4c(cc3Cl)OCO4)ccc12` gave p97 inhibitor 2.1, PP5 primary -1.5, RBBP9 inh -0.8, PP1 inh 20.4*, PP1 inh confirm 5.7 and PP5 inh counter -2.5.
